Laboratory results taken from ChEMBL document CHEMBL1153749, “Flavonoids from the heartwood of the Thai medicinal plant Dalbergia parviflora and their effects on estrogenic-responsive human breast cancer cells” (2009).
The source made the active and inactive calls. The calls are words filed in the database; no cut-off is given here.

Key:
Assay type in all cases: functional
[1] = tested on: MCF7; assay: Estrogenic activity in human MCF7 cells assessed as drug level causing stimulation of cell proliferation equivalent to 10 pM estradiol after 96 hrs by alamar blue assay
Summary of the method: (§1)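 Cells seeded at 10^4 per well in phenol red-free RPMI with 5% DCC-treated FBS. Compounds added in DMSO (vehicle control 1% DMSO) for 96 h at 37 °C, 5% CO2, with serial estradiol dilutions run alongside. Alamar Blue for 3 h, fluorescence ex 530/em 590 nm. Estradiol-equivalent concentration fitted by linear regression from at least five concentrations in quadruplicate.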

[2] = tested on: MCF7; assay: Estrogenic activity in luciferase transfected human MCF7 cells assessed as drug level causing stimulation of cell proliferation equivalent to 10 pM estradiol by luciferase reporter gene assay
Summary of the method: (§2)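 Reporter assay in MCF-7 or T47D cells transiently transfected with luciferase. Compounds tested from 0.01 to 10 µM. Luciferase induction is expressed as the compound concentration equivalent to the 10 or 100 pM estradiol response. Values come from linear regression over at least five concentrations in quadruplicate.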

[3] = tested on: MCF7; assay: Estrogenic activity in human MCF7 cells assessed as drug level causing stimulation of cell proliferation equivalent to 100 pM estradiol after 96 hrs by alamar blue assay; summary of the method: as §1
[4] = tested on: T47D; assay: Estrogenic activity in human T47D cells assessed as drug level causing stimulation of cell proliferation equivalent to 10 pM estradiol after 96 hrs by alamar blue assay; summary of the method: as §1
[5] = tested on: T47D; assay: Estrogenic activity in human T47D cells assessed as drug level causing stimulation of cell proliferation equivalent to 100 pM estradiol after 96 hrs by alamar blue assay; summary of the method: as §1
[6] = tested on: T47D; assay: Estrogenic activity in luciferase transfected human T47D cells assessed as drug level causing stimulation of cell proliferation equivalent to 10 pM estradiol by luciferase reporter gene assay; summary of the method: as §2
[7] = tested on: MCF7; assay: Estrogenic activity in luciferase transfected human MCF7 cells assessed as drug level causing stimulation of cell proliferation equivalent to 100 pM estradiol by luciferase reporter gene assay; summary of the method: as §2
[8] = tested on: T47D; assay: Estrogenic activity in luciferase transfected human T47D cells assessed as drug level causing stimulation of cell proliferation equivalent to 100 pM estradiol by luciferase reporter gene assay; summary of the method: as §2

## COc1cc(O)ccc1-c1coc2cc(O)cc(O)c2c1=O [THERALIN]
[1]
  Activity: 0.6 µM
[2]
  Activity: 0.01 µM
[3]
  Activity: >100 µM
[4]
  Activity: 1.7 µM
[5]
  Activity: >100 µM
[6]
  Activity: >100 µM
[7]
  Activity: 0.4 µM
[8]
  Activity: >100 µM

## COc1cc(OC)c(-c2coc3cc(O)cc(O)c3c2=O)cc1OC
[1]
  Activity: >100 µM
[2]
  Activity: 5.4 µM
[3]
  Activity: >100 µM
[4]
  Activity: 0.1 µM
[5]
  Activity: >100 µM
[6]
  Activity: 6.3 µM
[7]
  Activity: 7.8 µM
[8]
  Activity: >100 µM

## COc1ccc(-c2coc3cc(O)cc(O)c3c2=O)c(OC)c1
[1]
  Activity: 3.2 µM
[2]
  Activity: >100 µM
[3]
  Activity: 19.6 µM
[4]
  Activity: 0.4 µM
[5]
  Activity: >100 µM
[6]
  Activity: 1.8 µM
[7]
  Activity: >100 µM
[8]
  Activity: 3.1 µM

## COc1ccc(C2COc3c(ccc(O)c3O)C2)c(OC)c1O (centres undefined)
[1]
  Activity: inactive
[2]
  Activity: inactive
[3]
  Activity: inactive
[4]
  Activity: inactive
[5]
  Activity: inactive
[6]
  Activity: inactive
[7]
  Activity: inactive
[8]
  Activity: inactive

## COc1cc(O)c(-c2coc3cc(O)cc(O)c3c2=O)cc1O [KHRINONE B]
[1]
  Activity: >100 µM
[2]
  Activity: >100 µM
[3]
  Activity: >100 µM
[4]
  Activity: >100 µM
[5]
  Activity: >100 µM
[6]
  Activity: >100 µM
[7]
  Activity: >100 µM
[8]
  Activity: >100 µM

## O=c1c(-c2ccc(O)cc2)coc2cc(O)cc(O)c12 [GENISTEIN]
[1]
  Activity: 0.01 µM
[2]
  Activity: 0.01 µM
[3]
  Activity: 0.11 µM
[4]
  Activity: 0.01 µM
[5]
  Activity: 0.08 µM
[6]
  Activity: 0.01 µM
[7]
  Activity: 0.01 µM
[8]
  Activity: 0.6 µM

## COc1ccc(-c2coc3cc(O)ccc3c2=O)c(OC)c1 [2'-METHOXYFORMONETIN]
[1]
  Activity: 0.3 µM
[2]
  Activity: >100 µM
[3]
  Activity: 5.2 µM
[4]
  Activity: 0.01 µM
[5]
  Activity: 1.7 µM
[6]
  Activity: 1.8 µM
[7]
  Activity: >100 µM
[8]
  Activity: 6.2 µM

## COc1ccc([C@@]2(O)COc3cc(O)ccc3C2=O)c(O)c1O [ISODARPARVINOL B]
[1]
  Activity: >100 µM
[2]
  Activity: 1.2 µM
[3]
  Activity: >100 µM
[4]
  Activity: >100 µM
[5]
  Activity: >100 µM
[6]
  Activity: >100 µM
[7]
  Activity: 3.4 µM
[8]
  Activity: >100 µM

## O=C1C[C@@H](c2ccc(O)cc2)Oc2cc(O)cc(O)c21 [NARINGENIN]
[1]
  Activity: 0.2 µM
[2]
  Activity: 1.7 µM
[3]
  Activity: 0.7 µM
[4]
  Activity: 0.09 µM
[5]
  Activity: 1.6 µM
[6]
  Activity: 0.01 µM
[7]
  Activity: 2.6 µM
[8]
  Activity: 5.8 µM

## COc1ccc(-c2coc3cc(O)cc(O)c3c2=O)cc1O [PRATENSEIN]
[1]
  Activity: 4.5 µM
[2]
  Activity: >100 µM
[3]
  Activity: 50.4 µM
[4]
  Activity: 6.4 µM
[5]
  Activity: >100 µM
[6]
  Activity: >100 µM
[7]
  Activity: >100 µM
[8]
  Activity: >100 µM

## COc1ccc([C@H]2COc3cc(O)cc(O)c3C2=O)cc1O
[1]
  Activity: 2.9 µM
[2]
  Activity: 0.6 µM
[3]
  Activity: >100 µM
[4]
  Activity: 0.5 µM
[5]
  Activity: 5.7 µM
[6]
  Activity: 1.3 µM
[7]
  Activity: 2.7 µM
[8]
  Activity: >100 µM

## COc1ccc(-c2coc3cc(O)ccc3c2=O)cc1O [CALYCOSIN]
[1]
  Activity: >100 µM
[2]
  Activity: 0.6 µM
[3]
  Activity: >100 µM
[4]
  Activity: 4.1 µM
[5]
  Activity: >100 µM
[6]
  Activity: 8.8 µM
[7]
  Activity: 4.7 µM
[8]
  Activity: >100 µM

## COc1cc2c(cc1O)C1c3ccc(O)cc3OCC1O2 (racemic)
[1]
  Activity: inactive
[2]
  Activity: inactive
[3]
  Activity: inactive
[4]
  Activity: inactive
[5]
  Activity: inactive
[6]
  Activity: inactive
[7]
  Activity: inactive
[8]
  Activity: inactive

## COc1ccc(C2COc3cc(O)ccc3C2=O)c(OC)c1OC (centres undefined)
[1]
  Activity: 2.5 µM
[2]
  Activity: >100 µM
[3]
  Activity: 46.3 µM
[4]
  Activity: 6.1 µM
[5]
  Activity: >100 µM
[6]
  Activity: 3.3 µM
[7]
  Activity: >100 µM
[8]
  Activity: >100 µM

## COc1cc(-c2coc3cc(O)ccc3c2=O)ccc1O
[1]
  Activity: 4.7 µM
[2]
  Activity: 1.1 µM
[3]
  Activity: >100 µM
[4]
  Activity: >100 µM
[5]
  Activity: >100 µM
[6]
  Activity: 1.2 µM
[7]
  Activity: 2.2 µM
[8]
  Activity: 5.8 µM

## COc1ccc(C2COc3cc(O)ccc3C2=O)cc1O (centres undefined)
[1]
  Activity: 24.5 µM
[2]
  Activity: >100 µM
[3]
  Activity: >100 µM
[4]
  Activity: >100 µM
[5]
  Activity: >100 µM
[6]
  Activity: 6 µM
[7]
  Activity: >100 µM
[8]
  Activity: >100 µM

## COc1ccc(-c2coc3cc(O)ccc3c2=O)c(OC)c1O [KHRINONE E]
[1]
  Activity: 4.7 µM
[2]
  Activity: 5.9 µM
[3]
  Activity: >100 µM
[4]
  Activity: >100 µM
[5]
  Activity: >100 µM
[6]
  Activity: >100 µM
[7]
  Activity: >100 µM
[8]
  Activity: >100 µM

## COc1c(O)cc2occ(-c3ccc(O)cc3)c(=O)c2c1O [TECTORIGENIN]
[1]
  Activity: 0.5 µM
[2]
  Activity: >100 µM
[3]
  Activity: 2.7 µM
[4]
  Activity: 0.3 µM
[5]
  Activity: 6.9 µM
[6]
  Activity: 1.4 µM
[7]
  Activity: >100 µM
[8]
  Activity: 2.2 µM

## O=C(/C=C/c1ccc(O)cc1)c1ccc(O)cc1O [ISOLIQUIRITIGENIN]
[1]
  Activity: 1.1 µM
[2]
  Activity: 0.01 µM
[3]
  Activity: 4 µM
[4]
  Activity: 1 µM
[5]
  Activity: >100 µM
[6]
  Activity: >100 µM
[7]
  Activity: >100 µM
[8]
  Activity: >100 µM

## COC1=CC(=O)C(c2coc3cc(O)ccc3c2=O)=CC1=O [BOWDICHIONE]
[1]
  Activity: 0.01 µM
[2]
  Activity: 0.7 µM
[3]
  Activity: 1.4 µM
[4]
  Activity: >100 µM
[5]
  Activity: >100 µM
[6]
  Activity: >100 µM
[7]
  Activity: 0.9 µM
[8]
  Activity: >100 µM

## O=C1c2c(O)cc(O)cc2O[C@H](c2ccccc2)[C@H]1O
[1]
  Activity: inactive
[2]
  Activity: inactive
[3]
  Activity: inactive
[4]
  Activity: inactive
[5]
  Activity: inactive
[6]
  Activity: inactive
[7]
  Activity: inactive
[8]
  Activity: inactive

## COc1ccc(-c2coc3cc(O)ccc3c2=O)cc1 [FORMONONETIN]
[1]
  Activity: >100 µM
[2]
  Activity: 0.01 µM
[3]
  Activity: >100 µM
[4]
  Activity: 0.03 µM
[5]
  Activity: >100 µM
[6]
  Activity: 0.01 µM
[7]
  Activity: 0.01 µM
[8]
  Activity: 0.01 µM

## O=C1C[C@@H](c2ccccc2)Oc2cc(O)cc(O)c21 [PINOCEMBRIN]
[1]
  Activity: 17 µM
[2]
  Activity: >100 µM
[3]
  Activity: >100 µM
[4]
  Activity: 7.6 µM
[5]
  Activity: >100 µM
[6]
  Activity: >100 µM
[7]
  Activity: >100 µM
[8]
  Activity: >100 µM

## COc1ccc([C@@H]2COc3cc(O)ccc3C2)c(O)c1
[1]
  Activity: >100 µM
[2]
  Activity: >100 µM
[3]
  Activity: >100 µM
[4]
  Activity: 0.02 µM
[5]
  Activity: 0.2 µM
[6]
  Activity: >100 µM
[7]
  Activity: >100 µM
[8]
  Activity: >100 µM

## COc1cc(O)ccc1C/C=C/c1ccc(O)cc1 [XENOGNOSIN]
[1]
  Activity: 0.1 µM
[2]
  Activity: >100 µM
[3]
  Activity: 4.6 µM
[4]
  Activity: 0.7 µM
[5]
  Activity: >100 µM
[6]
  Activity: 0.01 µM
[7]
  Activity: >100 µM
[8]
  Activity: 5.7 µM

## COc1cc2c(cc1-c1coc3cc(O)cc(O)c3c1=O)OCO2 [KHRINONE D]
[1]
  Activity: 1.8 µM
[2]
  Activity: 0.01 µM
[3]
  Activity: 4.2 µM
[4]
  Activity: 0.01 µM
[5]
  Activity: >100 µM
[6]
  Activity: 5.3 µM
[7]
  Activity: 0.6 µM
[8]
  Activity: >100 µM

## COc1cc([C@H]2Oc3cc(O)ccc3C(=O)[C@@H]2O)ccc1O [ERYCIBENIN D]
[1]
  Activity: >100 µM
[2]
  Activity: >100 µM
[3]
  Activity: >100 µM
[4]
  Activity: 5.7 µM
[5]
  Activity: >100 µM
[6]
  Activity: 0.3 µM
[7]
  Activity: >100 µM
[8]
  Activity: >100 µM

## COc1cc(O)c([C@@H]2COc3cc(O)ccc3C2)cc1OC
[1]
  Activity: 1.1 µM
[2]
  Activity: >100 µM
[3]
  Activity: 0.2 µM
[4]
  Activity: 0.02 µM
[5]
  Activity: >100 µM
[6]
  Activity: >100 µM
[7]
  Activity: >100 µM
[8]
  Activity: >100 µM
